Measured values from ChEMBL document CHEMBL1135642, “Synthesis and biological evaluation of 7,8,9,10-tetrahydroimidazo[1,2-c]pyrido[3,4-e]pyrimdin-5(6H)-ones as functionally selective ligands of the benzodiazepine receptor site on the GABA(A) receptor” (J Med Chem, 2002).
The source made the active and inactive calls. The calls are words filed in the database; no cut-off is given here.

Columns and labels:
[1] = target: GABA-A receptor; anion channel (Rattus norvegicus) (UniProt O09028+P15431+P18506+P18508+P19969+P20236+P23574+P23576+P28471+P28473+P30191+P62813+P63079+P63138+Q91ZM7+Q9ES14); assay: Binding affinity by displacement of [3H]flumazenil from rat cortex homogenates; Not active; assay type: functional
How it was run: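 Displacement of [3H]flumazenil from rat cortex homogenates. […] Values are averages (±SD); some analogues were run once as a single set of triplicates. NA means an IC50 was not achieved at the highest dose tested.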

[2] = target: T1, Gamma-aminobutyric acid receptor subunit alpha-1 (Homo sapiens) (UniProt P14867); assay: Maximum percent potentiation against gamma-aminobutyric acid (GABA) A receptor, alpha 1; conditions: Xenopus laevis
T1 sequence (whole entry): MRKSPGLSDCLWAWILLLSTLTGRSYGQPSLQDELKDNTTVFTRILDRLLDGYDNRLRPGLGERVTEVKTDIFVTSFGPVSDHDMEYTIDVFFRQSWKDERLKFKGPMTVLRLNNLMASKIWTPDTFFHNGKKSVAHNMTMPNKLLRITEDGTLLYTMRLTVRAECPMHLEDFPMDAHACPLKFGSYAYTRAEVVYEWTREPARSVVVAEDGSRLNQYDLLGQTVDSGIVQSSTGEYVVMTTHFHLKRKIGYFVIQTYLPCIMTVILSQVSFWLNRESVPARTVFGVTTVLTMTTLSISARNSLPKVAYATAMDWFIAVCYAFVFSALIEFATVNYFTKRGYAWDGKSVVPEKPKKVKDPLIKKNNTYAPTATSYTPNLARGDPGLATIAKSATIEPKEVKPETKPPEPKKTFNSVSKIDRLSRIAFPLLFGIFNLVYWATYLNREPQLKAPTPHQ
How it was run: (§1)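 Xenopus laevis oocytes were injected with human cRNA for the α, β and γ subunits needed to express each receptor subtype (α1, α2, α3 or α5). Electrophysiological recording was used to read potentiation, and the effective concentration and maximal percent potentiation were derived from it.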

Rattus norvegicus [3] = species on record: Rattus norvegicus; assay: Rat behavioral spontaneous Locomotor Activity; assay type: functional
How it was run: (§2)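 Male Sprague-Dawley rats received the test drug iv in 50% aqueous PEG-400, which also served as the control vehicle. They were then placed in an automated activity monitor, and movement time, total distance and vertical activity were recorded over 15 min. Each drug was compared against vehicle, and NS marks a difference that was not significant.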

[4] = target: T2, Gamma-aminobutyric acid receptor subunit alpha-2 (Homo sapiens) (UniProt P47869); assay: Maximum percent potentiation against gamma-aminobutyric acid (GABA) A receptor, alpha 2; conditions: Xenopus laevis; how it was run: as §1
T2 sequence (whole entry): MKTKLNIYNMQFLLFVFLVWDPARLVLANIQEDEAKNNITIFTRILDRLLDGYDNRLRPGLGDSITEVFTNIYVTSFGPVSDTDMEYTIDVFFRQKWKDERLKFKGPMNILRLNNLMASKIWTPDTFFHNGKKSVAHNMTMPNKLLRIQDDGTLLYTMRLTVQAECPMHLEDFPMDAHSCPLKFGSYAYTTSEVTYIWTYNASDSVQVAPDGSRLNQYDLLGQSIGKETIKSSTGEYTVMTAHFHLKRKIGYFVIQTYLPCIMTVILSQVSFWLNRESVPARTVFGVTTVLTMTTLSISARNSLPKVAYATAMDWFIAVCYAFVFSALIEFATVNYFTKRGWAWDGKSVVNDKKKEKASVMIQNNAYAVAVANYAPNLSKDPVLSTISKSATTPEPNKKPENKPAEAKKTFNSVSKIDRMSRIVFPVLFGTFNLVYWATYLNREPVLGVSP

[5] = target: T3, Gamma-aminobutyric acid receptor subunit alpha-5 (Homo sapiens) (UniProt P31644); assay: Maximum percent potentiation against gamma-aminobutyric acid (GABA) A receptor, alpha 5; conditions: Xenopus laevis; how it was run: as §1
T3 sequence (whole entry): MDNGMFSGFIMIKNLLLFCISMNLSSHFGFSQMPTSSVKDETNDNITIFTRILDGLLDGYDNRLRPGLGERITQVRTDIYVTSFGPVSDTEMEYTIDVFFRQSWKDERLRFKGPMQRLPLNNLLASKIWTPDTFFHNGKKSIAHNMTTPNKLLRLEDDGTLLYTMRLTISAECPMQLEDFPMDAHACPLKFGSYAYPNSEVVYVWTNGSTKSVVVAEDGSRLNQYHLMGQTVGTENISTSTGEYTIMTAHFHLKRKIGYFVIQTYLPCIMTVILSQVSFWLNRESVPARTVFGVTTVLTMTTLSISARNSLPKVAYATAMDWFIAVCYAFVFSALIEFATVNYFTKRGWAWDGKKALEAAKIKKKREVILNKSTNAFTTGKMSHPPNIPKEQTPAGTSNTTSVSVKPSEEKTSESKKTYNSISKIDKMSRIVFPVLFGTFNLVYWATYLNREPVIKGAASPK

[6] = target: T4, Gamma-aminobutyric acid receptor subunit alpha-3 (Homo sapiens) (UniProt P34903); assay: Maximum percent potentiation against gamma-aminobutyric acid (GABA) A receptor, alpha 3; conditions: Xenopus laevis; how it was run: as §1
T4 sequence (whole entry): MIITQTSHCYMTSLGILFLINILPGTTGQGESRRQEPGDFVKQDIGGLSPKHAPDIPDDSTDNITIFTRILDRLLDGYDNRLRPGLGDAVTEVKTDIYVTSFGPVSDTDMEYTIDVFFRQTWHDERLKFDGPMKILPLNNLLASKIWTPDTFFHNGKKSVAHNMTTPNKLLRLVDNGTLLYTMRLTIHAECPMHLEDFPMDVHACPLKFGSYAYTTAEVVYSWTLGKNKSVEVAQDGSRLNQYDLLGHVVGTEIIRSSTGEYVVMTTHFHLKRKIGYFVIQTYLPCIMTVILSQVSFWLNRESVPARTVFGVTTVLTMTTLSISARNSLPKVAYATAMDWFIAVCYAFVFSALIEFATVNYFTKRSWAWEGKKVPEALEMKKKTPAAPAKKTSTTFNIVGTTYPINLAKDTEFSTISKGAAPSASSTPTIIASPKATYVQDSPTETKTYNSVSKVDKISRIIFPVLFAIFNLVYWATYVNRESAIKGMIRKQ

[7] = target: T5, Gamma-aminobutyric acid receptor subunit alpha-5 (Homo sapiens, UniProt P31644); assay: Effective concentration against Gamma-aminobutyric acid A receptor, alpha 5; design: species or system Xenopus laevis; how it was run: as §1
T5 sequence (P31644 whole entry): T3 sequence (whole entry)

[8] = target: T6, Gamma-aminobutyric acid receptor subunit alpha-1 (Homo sapiens, UniProt P14867); assay: Effective concentration against gamma-aminobutyric acid (GABA) A receptor, alpha 1; design: species or system Xenopus laevis; how it was run: as §1
T6 sequence (P14867 whole entry): T1 sequence (whole entry)

[9] = target: T7, Gamma-aminobutyric acid receptor subunit alpha-3 (Homo sapiens, UniProt P34903); assay: Effective concentration against gamma-aminobutyric acid (GABA) A receptor, alpha 3; design: species or system Xenopus laevis; how it was run: as §1
T7 sequence (P34903 whole entry): T4 sequence (whole entry)

[10] = target: T8, Gamma-aminobutyric acid receptor subunit alpha-2 (Homo sapiens, UniProt P47869); assay: Effective concentration against gamma-aminobutyric acid (GABA) A receptor, alpha 2; design: species or system Xenopus laevis; how it was run: as §1
T8 sequence (P47869 whole entry): T2 sequence (whole entry)

[11] = target: GABA-A receptor; anion channel; assay: Binding affinity was determined by displacement of [3H]flumazenil from rat cortex homogenates; assay type: functional
How it was run: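 Displacement of [3H]flumazenil from rat cortex homogenates. Values are averages (±SD); some analogues were run once as a single set of triplicates. NA means an IC50 was not achieved at the highest dose tested.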

Rattus norvegicus [12] = species on record: Rattus norvegicus; assay: Rat behavioral spontaneous Locomotor Activity; Not significant.; assay type: functional, organism-based; how it was run: as §2

Structure (SMILES) | NA [1] | Activity [2] [%] | minimum effective dose on locomotor activity (Rattus norvegicus [3]) [mg/kg] | Activity [4] [%] | Activity [5] [%] | Activity [6] [%] | OMNI med (Rattus norvegicus [3]) [mg/kg] | EC50 [7] [nM] | EC50 [8] [nM] | EC50 [9] [nM] | EC50 [10] [nM] | Ki [11] [nM] | NS (Rattus norvegicus [12])
O=C(c1ccccc1)N1CCc2nc(O)n3cc(-c4cccc(Cl)c4)nc3c2C1 | inactive | – | – | – | – | – | – | – | – | – | – | – | –
COc1ccc(-c2cn3c(O)nc4c(c3n2)CN(C(=O)c2ccccc2)CC4)cc1 | inactive | – | – | – | – | – | – | – | – | – | – | – | –
CCC(=O)N1CCc2nc(O)n3cc(-c4ccc(OC)cc4)nc3c2C1 | inactive | – | – | – | – | – | – | – | – | – | – | – | –
Oc1nc2c(c3nc(-c4ccc(F)cc4)cn13)CN(Cc1ccccc1)CC2 | – | 186 | 1 | 155 | – | – | – | – | – | – | – | – | –
Cc1nnc2n1-c1ccc(Cl)cc1C(c1ccccc1)=NC2 [ALPRAZOLAM] | – | 327 | – | 333 | 206 | 774 | 0.125 | 10 | 37 | 69 | 12 | 3.3 | –
Cc1ccc(-c2nc3ccc(C)cn3c2CC(=O)N(C)C)cc1 [ZOLPIDEM] | – | 322 | – | 291 | < 20 | 700 | 0.25 | > 3000 | – | – | – | – | –
Oc1nc2c(c3nc(-c4ccccc4F)cn13)CN(Cc1cccs1)CC2 | – | 50 | – | 54 | 49 | 96 | – | 375 | 107 | 367 | 67 | 0.5 | –
Cc1ccc(-c2cn3c(O)nc4c(c3n2)CN(Cc2ccccc2)CC4)cc1 | – | 62 | – | 94 | 17 | 174 | – | 650 | 266 | 3830 | 1180 | 43 | –
Oc1nc2c(c3nc(-c4cccc(F)c4)cn13)CN(Cc1ccccc1)CC2 | – | 92 | 2 | 81 | – | – | – | – | – | – | – | – | –
Oc1nc2c(c3nc(-c4ccccc4F)cn13)CN(Cc1ccncc1)CC2 | – | 17 | – | 42 | 0 | 58 | – | – | 53 | 33 | 99 | 0.9 | inactive
Oc1nc2c(c3nc(-c4ccccc4F)cn13)CN(Cc1cccnc1)CC2 | – | 29 | 0.5 | 78 | 0 | 81 | – | – | – | – | – | – | –
O=c1[nH]c2c(c3nc(-c4ccccc4F)cn13)CN(Cc1cnc[nH]1)CC2 | – | – | – | – | – | – | – | 439 | 118 | 425 | 459 | 10.1 | –
COc1ccc(-c2cn3c(O)nc4c(c3n2)CN(Cc2ccccc2)CC4)cc1 | – | 122 | 0.06 | 142 | – | – | – | – | – | – | – | – | –
Oc1nc2c(c3nc(-c4ccccc4F)cn13)CNCC2 | inactive | – | – | – | – | – | – | – | – | – | – | – | –
CCCCN1CCc2nc(O)n3cc(-c4ccccc4F)nc3c2C1 | – | 70 | – | 86 | 4 | 72 | – | 291 | 258 | 394 | 247 | 7.3 | –
O=c1[nH]c2c(c3nc(-c4ccccc4F)cn13)CN(CC1CCCCC1)CC2 | – | – | – | – | – | – | – | 231 | 127 | 213 | 202 | 0.9 | –
Oc1nc2c(c3nc(-c4ccccc4F)cn13)CN(CC1CC1)CC2 | – | 31 | – | 36 | 7 | 28 | – | 94 | 135 | 424 | 1160 | 30 | –
CCCCCC(=O)N1CCc2nc(O)n3cc(-c4ccccc4F)nc3c2C1 | inactive | – | – | – | – | – | – | – | – | – | – | – | –
